NPY1 pot ag: potentiates or activates human NPY-Y1 receptor; P25929; NPY-Y1 expressing cells, potentiator/agonist activation; activation, % at 3.6 µM; 220,000 compounds, 0.37% hits; AID 1304; in the data active = activation above about 33%, passing the limit was not always enough;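 note: cells stimulated with NPY at EC10 then isoproterenol at EC100; 0% = low agonist plus stimulus and 100% = saturating agonist plus stimulus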
Target sequence (P25929 whole entry, looked up): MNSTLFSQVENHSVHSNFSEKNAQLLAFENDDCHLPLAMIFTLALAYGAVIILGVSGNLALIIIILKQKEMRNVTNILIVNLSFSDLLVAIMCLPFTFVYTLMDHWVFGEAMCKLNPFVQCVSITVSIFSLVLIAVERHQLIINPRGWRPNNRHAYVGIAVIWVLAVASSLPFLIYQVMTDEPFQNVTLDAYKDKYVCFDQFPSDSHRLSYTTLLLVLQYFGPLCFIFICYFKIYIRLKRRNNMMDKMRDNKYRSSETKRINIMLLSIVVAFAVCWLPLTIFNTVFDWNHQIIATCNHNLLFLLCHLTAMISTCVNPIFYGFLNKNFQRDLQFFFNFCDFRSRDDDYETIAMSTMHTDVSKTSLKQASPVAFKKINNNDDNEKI
NPY-Y2 PAM-ag: human NPY-Y2 potentiation or agonism, primary screen; cells expressing NPY-Y2, potentiator/agonist read-out; activation, % at 3.6 µM; 220,000 compounds, 0.45% hits; AID 1359; in the data active = activation above about 27%;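 note: cells stimulated with NPY near EC25 plus isoproterenol at EC100; 0% = vehicle plus submaximal agonist and 100% = vehicle plus saturating agonist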
EP2 modulator: EP2 receptor (human) modulation; P43116; EP2-expressing cells, cAMP HTRF FRET, PGE2 co-stimulation; induction, % at 25 µM; 260,000 compounds, 0.83% hits;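 active = compounds whose cAMP rise, as percent of the full-agonist control response, exceeds 60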;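 note: rat C6 glioma line stably carrying human EP2 under a CMV promoter; the protocol text gives 20 µM as final concentration; 100% = response of wells given 1 µM PGE2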
PGE2 EP2 inh: inhibitors of human EP2 prostaglandin E2 receptor. P43116. C6 glioma cells expressing human EP2, cAMP TR-FRET; cells stimulated with saturating PGE2. inhibition, % at 25 µM. 260,000 compounds, 0.52% hits. AID 1422;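 active = percent inhibition above 40 after rounding to a whole number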;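 note: rat C6 glioma host cells with rolipram phosphodiesterase inhibitor present; the protocol text gives 20 µM as final concentration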
NPY-Y1 antag: blocks the human neuropeptide Y Y1 receptor; HEK293-CNG Y1 cells, membrane potential fluorescence; NPY at EC95, then isoproterenol; inhibition, % at 3.6 µM; 200,000 compounds, 1% hits; AID 1040;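 active = inhibition above the campaign mean inhibition of all tested compounds plus 3 SD, cut at about 20% in these data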;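 note: 0% = DMSO wells given NPY plus isoproterenol and 100% = isoproterenol alone without NPY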
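Test system: HEK293 cells co-expressing NPY Y1 receptor and cyclic-nucleotide gated channel; Also added: NPY (25 nM), isoproterenol (1 µM), Ro 20-1724 (25 µM); Compound dosing: one concentration, 3.6 µM, in 0.4% DMSO; Timing: dye 3 h, compound 60 min room temperature, stimulation 45 min; Technique: Membrane-potential fluorescent dye readout.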
NPY Y2 blocker: antagonists of human neuropeptide Y receptor Y2; P49146; NPY-Y2 expressing cells, antagonist mode; inhibition, % at 2.7 µM; 140,000 compounds, 0.99% hits;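 note: 0% = vehicle with agonist challenge and 100% = reference antagonist with challenge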
NPY1 antag conf: human NPY-Y1 antagonism, confirmation. shares compounds with NPY-Y1 antag. HEK293-CNG NPY-Y1, membrane potential fluorescence, cAMP; NPY challenge against isoproterenol-raised cAMP. inhibition, % at 3.6 µM. 1,200 compounds, 21% hits; in the data active = inhibition above about 20%;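 note: 0% = vehicle with agonist plus stimulus and 100% = stimulus alone without agonist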
NPY-Y2 antag ct: antagonizes human NPY-Y2, counter-screen to NPY-Y1 antagonists. shares compounds with NPY-Y1 antag. AID 1255. 1,200 compounds, 28% hits. inhibition, % at 3.6 µM. HEK293 NPY-Y2 CNG membrane potential fluorescence, antagonism; cells given NPY, then isoproterenol;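 note: 0% = DMSO with agonist challenge and 100% = reference antagonist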
Starred values were filed as active, the others as inactive; nt = no result shown. Hits are enriched below; roughly 2.8% of the tested compounds scored in any of these assays. Cut-off read from the data, not from the text of the source, unless noted: active = inhibition above about 17%; inactive = the rest.

SMILES	NPY1 pot ag	NPY-Y2 PAM-ag	EP2 modulator	PGE2 EP2 inh	NPY-Y1 antag	NPY Y2 blocker	NPY1 antag conf	NPY-Y2 antag ct
CCc1cccc(CC)c1NC(=O)Cn1c(-c2ccc(F)cc2)noc1=O	-7	-12	31	0	30*	nt	17	6
COc1ccc(CN2CCN(C(=O)c3ccccc3OC)CC2)c(OC)c1	nt	nt	-29	12	nt	nt	nt	nt
O=C1NC2(CCN(C(=O)CCn3cnc4ccccc43)CC2)Nc2ccccc21	nt	nt	-31	4	nt	nt	nt	nt
CCn1c2cc(C)sc2c2cnn(CC(=O)OCCOC)c(=O)c21	nt	nt	-41	8	nt	nt	nt	nt
CC(=O)c1ccc(NC(=O)/C(=C\c2ccc3c(c2)OCO3)NC(=O)c2ccco2)cc1	nt	nt	35	15	nt	nt	nt	nt
CCOC(=O)c1c(C)noc1CP(=O)(c1ccccc1)c1ccccc1	-22	-13	19	18	31*	17	16	9
CC1Cc2ccccc2N1C(=O)c1cc2sccc2n1Cc1ccc(F)cc1 (configuration not stated)	-39	-12	60	15	20*	11	8	15
CC(=O)n1cc([C@@H]2C=C(C(=O)Nc3ccccc3)O[C@H](OCc3ccc(CO)cc3)C2)c2ccccc21	-17	-24	-15	9	34*	nt	20	9
Cc1c(C(=O)OCC(C)C)[nH]c2c1C(=O)CC(c1cccs1)C2 (configuration not stated)	-3	-23	18	13	30*	8	6	24*
Cc1cc2c(=O)n(Cc3ccco3)c(SCC(=O)N3CCCc4ccccc43)nc2s1	-8	-12	44	0	22*	8	1	4
CC1CCc2c(sc3nc(SCC(=O)Nc4ccc(N(C)C)cc4)[nH]c(=O)c23)C1 (configuration not stated)	nt	nt	2	6	nt	nt	nt	nt
COC(=O)c1ccc(Cn2cnc3c(cnn3-c3ccc(F)cc3)c2=O)o1	-32	-31	-24	14	7	8	nt	nt
COc1ccc(CC2(CO)CCN(C(C)Cc3ccc(Cl)cc3)CC2)cc1 (configuration not stated)	-35	-89	-25	2	26*	nt	16	21*
N/C(=N\OC(=O)COc1ccc2ccccc2c1Br)c1cccnc1	-27	-19	59	23	16	nt	nt	nt
COC(=O)c1ccc(OC)c(CSc2nnc(COc3ccc(OC)cc3)o2)c1	-20	-11	-28	3	11	10	nt	nt
Cc1cc2cc(C)c(NCCNC(=O)c3cccs3)nc2cc1C	-75	-49	-76	17	56*	nt	43*	65*
CCn1cc(C(=O)OCC(=O)OC2CC(C)CCC2C(C)C)c(=O)c2ccc(C)nc21 (configuration not stated)	-22	-1	28	9	21*	4	11	8
COc1cccc(CN(C(=O)Cc2c[nH]c3ccccc23)C(C(=O)NC2CCCCC2)c2ccc(C)o2)c1 (configuration not stated)	-20	-1	3	8	23*	16	13	14
C=C(C)CSc1nnc(-c2cccc(S(=O)(=O)N(C)C)c2)n1-c1cc(OC)ccc1OC	-18	-1	-1	10	26*	15	11	10
N=c1n(CCN2CCOCC2)c2ccccc2n1CC(=O)c1ccc(Cl)c(Cl)c1	-5	-5	-27	11	16	7	nt	nt
CC1(C)Cc2c(C#N)c(N)sc(=S)c2CO1	-6	-2	24	37	-2	3	nt	nt
CC1CCN(C(c2ccc(N(C)C)cc2)c2nnnn2C(C)(C)C)CC1 (configuration not stated)	6	10	4	9	4	11	nt	nt
N#Cc1nc(COc2ccccc2)oc1N1CCC(Cc2ccccc2)CC1	-72	-24	-8	13	32*	13	21*	21*
O=C(NCc1ccco1)C1CCN(S(=O)(=O)c2ccc(-n3cnnn3)cc2)CC1	-6	5	-3	10	21*	2	0	3
CCC(=O)N1CCN(c2ccc(NC(=O)c3cc(Cl)ccc3Cl)cc2)CC1	nt	nt	-4	12	nt	nt	nt	nt
SMILES	NPY1 pot ag	NPY-Y2 PAM-ag	EP2 modulator	PGE2 EP2 inh	NPY-Y1 antag	NPY Y2 blocker	NPY1 antag conf	NPY-Y2 antag ct
C=CCn1c(SCc2ccccc2)nc2scc(-c3ccc(C)o3)c2c1=O	2	-9	19	10	-5	4	nt	nt
CCN(CC)S(=O)(=O)c1ccc2[nH]cc(C(=O)NCCN3CCCCCC3)c(=O)c2c1	-19	-8	-6	nt	21*	-2	0	1
O=C(NC1CCCCC1)C(c1ccc(O)cc1)N(CC1CCCO1)C(=O)C1COc2ccccc2O1 (configuration not stated)	-21	-8	39	7	14	9	nt	nt
CC(C)(CO)NC(=O)C1CC(c2ccc(Cl)cc2)=NO1 (configuration not stated)	nt	nt	-19	10	nt	nt	nt	nt
CCC(C)(C)n1nnnc1C(c1cccnc1)N1CCN(c2cccc(C(F)(F)F)c2)CC1 (configuration not stated)	2	-7	12	14	25*	17	14	8
COc1ccc(OCCCC(=O)Nc2sc3c(c2C#N)CCCC3)cc1	nt	nt	-6	11	nt	nt	nt	nt
O=C(OCc1cn(-c2ccc(Cl)cc2)nn1)c1ccccc1	-27	-14	-66	nt	21*	8	10	12
O=C1CC(/C=C/c2ccccc2)(C(=O)NC2CCCCC2)N1c1ccc2c(c1)OCCO2 (configuration not stated)	nt	nt	18	12	nt	nt	nt	nt
CCOc1ccc(NC(=O)N2CCCC2C(=O)NC(C)C)cc1 (configuration not stated)	nt	nt	13	13	nt	nt	nt	nt
COc1ccc(Oc2nc(-c3cccnc3)nc3ccccc23)cc1	-20	-32	44	11	nt	nt	nt	nt
CNCCCOc1cccc(Oc2ccccc2)c1	-8	-14	-42	11	23*	nt	6	13
Cc1cc(C)n(CC(C)C(=O)N2CCCC(n3nc(-c4cccs4)ccc3=O)C2)n1 (configuration not stated)	nt	nt	-7	nt	nt	nt	nt	nt
CCc1ccc2[nH]c(=O)c(CN(CCN(CC)CC)C(=S)NCc3ccco3)cc2c1	-30	-31	5	5	22*	nt	14	14
CC12COC3(C(=O)Nc4ccc5ccccc5c4)CC1CCC32C (configuration not stated)	-19	-20	-47	9	23*	nt	13	24*
CCCCOc1ccccc1C1CC(=O)NC2=C1C(=O)CCC2 (configuration not stated)	-13	-8	16	nt	44*	3	10	21*
CC1(C)CC(=O)C(C(c2ccccc2F)C2C(=O)CC(C)(C)CC2=O)C(=O)C1	5	-5	-8	18	8	3	nt	nt
Cc1ccc(NC(=O)CSc2nnc(-c3ccco3)n2CC2CCCO2)cc1 (configuration not stated)	nt	nt	-9	16	nt	nt	nt	nt
